# Measured values taken from ChEMBL document CHEMBL1138520, “Molecular and conformational determinants of pituitary adenylate cyclase-activating polypeptide (PACAP) for activation of the PAC1 receptor” (J Med Chem, 2009).
# Key:
# [1] = target: T1, Pituitary adenylate cyclase-activating polypeptide type I receptor (Homo sapiens, UniProt P41586); experiment: Agonist activity at human recombinant PAC1 receptor expressed in CHO cells assessed as PACAP38-induced calcium mobilization by FLIPR assay relative to PACAP38; type: functional, cell-based
# Outline: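 CHO cells stably expressing recombinant human PAC1, plated 24 h before assay, loaded with fluo-4 AM for 60 min at 37 °C in the dark, then rinsed into HBSS for 15 min at 37 °C. Peptide was added 18 s into a 150 s read (ex 480/em 525 nm), at final concentrations of 1 × 10-12 to 1 × 10^-5 M. Response was normalised to 1 × 10^-5 M PACAP38 on each plate. EC50 and efficacy came from nonlinear regression; 4-10 independent assays in duplicate.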
# Target sequence in this assay (P41586 21-468 limits assumed): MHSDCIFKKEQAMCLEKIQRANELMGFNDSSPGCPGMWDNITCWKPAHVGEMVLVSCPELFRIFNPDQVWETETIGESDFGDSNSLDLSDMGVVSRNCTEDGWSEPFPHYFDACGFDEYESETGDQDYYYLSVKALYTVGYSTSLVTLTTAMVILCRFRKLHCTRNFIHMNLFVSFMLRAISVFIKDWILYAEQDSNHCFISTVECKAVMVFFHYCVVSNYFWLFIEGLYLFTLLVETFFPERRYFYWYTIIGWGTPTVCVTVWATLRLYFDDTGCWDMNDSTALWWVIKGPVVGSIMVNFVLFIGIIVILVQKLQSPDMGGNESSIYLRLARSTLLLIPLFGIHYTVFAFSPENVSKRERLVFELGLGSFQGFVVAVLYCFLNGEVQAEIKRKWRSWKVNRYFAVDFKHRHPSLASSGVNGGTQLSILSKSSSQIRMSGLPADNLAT
# [2] = target: T1, Pituitary adenylate cyclase-activating polypeptide type I receptor; experiment: Displacement of [125I]Ac-PACAP27 from human recombinant PAC1 receptor expressed in CHO cells by gamma- counter; type: cell-based
# Target sequence in this assay (P41586 whole entry): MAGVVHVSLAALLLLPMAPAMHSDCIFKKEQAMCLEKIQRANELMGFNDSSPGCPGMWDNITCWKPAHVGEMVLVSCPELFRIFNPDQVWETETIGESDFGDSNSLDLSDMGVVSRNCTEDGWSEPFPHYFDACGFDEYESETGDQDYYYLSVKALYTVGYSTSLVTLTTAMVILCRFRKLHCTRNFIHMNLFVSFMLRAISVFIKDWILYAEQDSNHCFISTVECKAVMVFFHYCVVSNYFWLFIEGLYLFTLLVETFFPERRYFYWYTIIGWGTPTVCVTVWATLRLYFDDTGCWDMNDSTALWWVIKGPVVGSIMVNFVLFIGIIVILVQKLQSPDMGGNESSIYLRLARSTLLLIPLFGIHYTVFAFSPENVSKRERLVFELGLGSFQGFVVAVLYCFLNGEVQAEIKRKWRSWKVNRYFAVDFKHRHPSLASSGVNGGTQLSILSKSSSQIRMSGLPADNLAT
SMILES,Emax [1],IC50 [2]
CC[C@H](C)[C@H](NC(=O)CNC(=O)[C@H](CC(=O)O)NC(=O)[C@H](CO)NC(=O)[C@H](Cc1cnc[nH]1)NC(C)=O)C(=O)N[C@@H](Cc1ccccc1)C(=O)N[C@H](C(=O)N[C@@H](CC(=O)O)C(=O)N[C@@H](CO)C(=O)N[C@@H](Cc1ccc(O)cc1)C(=O)N[C@@H](CO)C(=O)N[C@@H](CCCNC(=N)N)C(=O)N[C@@H](Cc1ccc(O)cc1)C(=O)N[C@@H](CCCNC(=N)N)C(=O)N[C@@H](CCCCN)C(=O)N[C@@H](CCC(N)=O)C(=O)N[C@@H](CCSC)C(=O)N[C@@H](C)C(=O)N[C@H](C(=O)N[C@@H](CCCCN)C(=O)N[C@@H](CCCCN)C(=O)N[C@@H](Cc1ccc(O)cc1)C(=O)N[C@@H](CC(C)C)C(=O)N[C@@H](C)C(=O)N[C@@H](C)C(=O)N[C@H](C(=O)N[C@@H](CC(C)C)C(=O)NCC(=O)N[C@@H](CCCCN)C(=O)N[C@@H](CCCNC(=N)N)C(=O)N[C@@H](Cc1ccc(O)cc1)C(=O)N[C@@H](CCCCN)C(=O)N[C@@H](CCC(N)=O)C(=O)N[C@@H](CCCNC(=N)N)C(=O)N[C@H](C(=O)N[C@@H](CCCCN)C(=O)N[C@@H](CC(N)=O)C(=O)N[C@@H](CCCCN)C(N)=O)C(C)C)C(C)C)C(C)C)[C@@H](C)O,91.1%,–
CC[C@H](C)[C@H](NC(=O)CNC(=O)[C@H](CC(=O)O)NC(=O)[C@H](CO)NC(=O)[C@@H](N)Cc1cn(C)cn1)C(=O)N[C@@H](Cc1ccccc1)C(=O)N[C@H](C(=O)N[C@@H](CC(=O)O)C(=O)N[C@@H](CO)C(=O)N[C@@H](Cc1ccc(O)cc1)C(=O)N[C@@H](CO)C(=O)N[C@@H](CCCNC(=N)N)C(=O)N[C@@H](Cc1ccc(O)cc1)C(=O)N[C@@H](CCCNC(=N)N)C(=O)N[C@@H](CCCCN)C(=O)N[C@@H](CCC(N)=O)C(=O)N[C@@H](CCSC)C(=O)N[C@@H](C)C(=O)N[C@H](C(=O)N[C@@H](CCCCN)C(=O)N[C@@H](CCCCN)C(=O)N[C@@H](Cc1ccc(O)cc1)C(=O)N[C@@H](CC(C)C)C(=O)N[C@@H](C)C(=O)N[C@@H](C)C(=O)N[C@H](C(=O)N[C@@H](CC(C)C)C(=O)NCC(=O)N[C@@H](CCCCN)C(=O)N[C@@H](CCCNC(=N)N)C(=O)N[C@@H](Cc1ccc(O)cc1)C(=O)N[C@@H](CCCCN)C(=O)N[C@@H](CCC(N)=O)C(=O)N[C@@H](CCCNC(=N)N)C(=O)N[C@H](C(=O)N[C@@H](CCCCN)C(=O)N[C@@H](CC(N)=O)C(=O)N[C@@H](CCCCN)C(N)=O)C(C)C)C(C)C)C(C)C)[C@@H](C)O,18.2%,–
CC[C@H](C)[C@H](NC(=O)CNC(=O)[C@H](CC(=O)O)NC(=O)[C@H](CO)NC(=O)[C@@H](N)Cc1cncn1C)C(=O)N[C@@H](Cc1ccccc1)C(=O)N[C@H](C(=O)N[C@@H](CC(=O)O)C(=O)N[C@@H](CO)C(=O)N[C@@H](Cc1ccc(O)cc1)C(=O)N[C@@H](CO)C(=O)N[C@@H](CCCNC(=N)N)C(=O)N[C@@H](Cc1ccc(O)cc1)C(=O)N[C@@H](CCCNC(=N)N)C(=O)N[C@@H](CCCCN)C(=O)N[C@@H](CCC(N)=O)C(=O)N[C@@H](CCSC)C(=O)N[C@@H](C)C(=O)N[C@H](C(=O)N[C@@H](CCCCN)C(=O)N[C@@H](CCCCN)C(=O)N[C@@H](Cc1ccc(O)cc1)C(=O)N[C@@H](CC(C)C)C(=O)N[C@@H](C)C(=O)N[C@@H](C)C(=O)N[C@H](C(=O)N[C@@H](CC(C)C)C(=O)NCC(=O)N[C@@H](CCCCN)C(=O)N[C@@H](CCCNC(=N)N)C(=O)N[C@@H](Cc1ccc(O)cc1)C(=O)N[C@@H](CCCCN)C(=O)N[C@@H](CCC(N)=O)C(=O)N[C@@H](CCCNC(=N)N)C(=O)N[C@H](C(=O)N[C@@H](CCCCN)C(=O)N[C@@H](CC(N)=O)C(=O)N[C@@H](CCCCN)C(N)=O)C(C)C)C(C)C)C(C)C)[C@@H](C)O,87.6%,–

# Next, values leading:
Emax [1],IC50 [2],SMILES
63.3%,–,CC[C@H](C)[C@H](NC(=O)CNC(=O)[C@H](CC(=O)O)NC(=O)[C@H](CO)NC(=O)[C@@H](N)Cc1cnc[nH]1)C(=O)N[C@@H](Cc1ccccc1)C(=O)N[C@@H](C(=O)N[C@@H](CC(=O)O)C(=O)N[C@@H](CO)C(=O)N[C@@H](Cc1ccc(O)cc1)C(=O)N[C@@H](CO)C(=O)N[C@@H](CCCNC(=N)N)C(=O)N[C@@H](Cc1ccc(O)cc1)C(=O)N[C@@H](CCCNC(=N)N)C(=O)N[C@@H](CCCCN)C(=O)N[C@@H](CCC(N)=O)C(=O)N[C@@H](CCSC)C(=O)N[C@@H](C)C(=O)N[C@H](C(=O)N[C@@H](CCCCN)C(=O)N[C@@H](CCCCN)C(=O)N[C@@H](Cc1ccc(O)cc1)C(=O)N[C@@H](CC(C)C)C(=O)N[C@@H](C)C(=O)N[C@@H](C)C(=O)N[C@H](C(=O)N[C@@H](CC(C)C)C(=O)NCC(=O)N[C@@H](CCCCN)C(=O)N[C@@H](CCCNC(=N)N)C(=O)N[C@@H](Cc1ccc(O)cc1)C(=O)N[C@@H](CCCCN)C(=O)N[C@@H](CCC(N)=O)C(=O)N[C@@H](CCCNC(=N)N)C(=O)N[C@H](C(=O)N[C@@H](CCCCN)C(=O)N[C@@H](CC(N)=O)C(=O)N[C@@H](CCCCN)C(N)=O)C(C)C)C(C)C)C(C)C)[C@@H](C)O
100%,–,CC[C@H](C)[C@H](NC(=O)CNC(=O)[C@H](CC(=O)O)NC(=O)[C@H](CO)NC(=O)[C@@H](N)Cc1cnc[nH]1)C(=O)N[C@@H](Cc1ccccc1)C(=O)N[C@H](C(=O)N[C@@H](CC(=O)O)C(=O)N[C@@H](CO)C(=O)N[C@@H](Cc1ccc(O)cc1)C(=O)N[C@@H](CO)C(=O)N[C@@H](CCCNC(=N)N)C(=O)N[C@@H](Cc1ccc(O)cc1)C(=O)N[C@@H](CCCNC(=N)N)C(=O)N[C@@H](CCCCN)C(=O)N[C@@H](CCC(N)=O)C(=O)N[C@@H](CCSC)C(=O)N[C@@H](C)C(=O)N[C@H](C(=O)N[C@@H](CCCCN)C(=O)N[C@@H](CCCCN)C(=O)N[C@@H](Cc1ccc(O)cc1)C(=O)N[C@@H](CC(C)C)C(=O)N[C@@H](C)C(=O)N[C@@H](C)C(=O)N[C@H](C(=O)N[C@@H](CC(C)C)C(=O)NCC(=O)N[C@@H](CCCCN)C(=O)N[C@@H](CCCNC(=N)N)C(=O)N[C@@H](Cc1ccc(O)cc1)C(=O)N[C@@H](CCCCN)C(=O)N[C@@H](CCC(N)=O)C(=O)N[C@@H](CCCNC(=N)N)C(=O)N[C@H](C(=O)N[C@@H](CCCCN)C(=O)N[C@@H](CC(N)=O)C(=O)N[C@@H](CCCCN)C(N)=O)C(C)C)C(C)C)C(C)C)[C@@H](C)O
–,122 nM,CC[C@@H](C)[C@@H](NC(=O)CNC(=O)[C@H](CC(=O)O)NC(=O)[C@H](CO)NC(=O)[C@@H](N)Cc1cnc[nH]1)C(=O)N[C@@H](Cc1ccccc1)C(=O)N[C@H](C(=O)N[C@@H](CC(=O)O)C(=O)N[C@@H](CO)C(=O)N[C@@H](Cc1ccc(O)cc1)C(=O)N[C@@H](CO)C(=O)N[C@@H](CCCNC(=N)N)C(=O)N[C@@H](Cc1ccc(O)cc1)C(=O)N[C@@H](CCCNC(=N)N)C(=O)N[C@@H](CCCCN)C(=O)N[C@@H](CCC(N)=O)C(=O)N[C@@H](CCSC)C(=O)N[C@@H](C)C(=O)N[C@H](C(=O)N[C@@H](CCCCN)C(=O)N[C@@H](CCCCN)C(=O)N[C@@H](Cc1ccc(O)cc1)C(=O)N[C@@H](CC(C)C)C(=O)N[C@@H](C)C(=O)N[C@@H](C)C(=O)N[C@H](C(=O)N[C@@H](CC(C)C)C(=O)NCC(=O)N[C@@H](CCCCN)C(=O)N[C@@H](CCCNC(=N)N)C(=O)N[C@@H](Cc1ccc(O)cc1)C(=O)N[C@@H](CCCCN)C(=O)N[C@@H](CCC(N)=O)C(=O)N[C@@H](CCCNC(=N)N)C(=O)N[C@H](C(=O)N[C@@H](CCCCN)C(=O)N[C@@H](CC(N)=O)C(=O)N[C@@H](CCCCN)C(N)=O)C(C)C)C(C)C)C(C)C)[C@@H](C)O
